Screening data from PubChem BioAssay.
Hits are enriched below; roughly 2% of the tested compounds scored in any of these assays.
IMP-1 inhibitor: inhibitors of Pseudomonas aeruginosa IMP-1 metallo-beta-lactamase | inhibition, % at 5.6 µM | purified IMP-1, nitrocefin hydrolysis, epi-absorbance fluorescence | hit rate 0.45% among 290,000 | AID 1556;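 active means inhibition above the mean plus 3 SD of all compounds in the same screening run, cut at about 4.5% in these data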;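 further: 0% = IMP-1 with DMSO and 100% = DMSO wells lacking enzyme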
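System: purified IMP-1; amount: IMP-1 0.2 nM before substrate addition; compound: single dose, 5.6 µM; times: 25 °C, 15 min preincubation, 25 min reaction; signal: Epi-absorbance via hydrolysed-nitrocefin quenching of white-plate fluorescence, 480/530 nm, EDTA stop; benchmarks: DMSO with and without IMP-1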
PLCg1 inh: PLC-gamma1 (human) inhibition, primary screen; AID 720700; purified PLC-gamma1, fluorogenic substrate, fluorescence; P19174; inhibition, % at 12.2 µM; hit rate 0.84% among 370,000; in the data active means inhibition above about 9.5%
PvdQ inh: blocks Pseudomonas aeruginosa PvdQ acylase activity; inhibition, % at 10 µM; hit rate 0.063% among 340,000; AID 488965; purified PvdQ acylase, fluorescence plate reader; in the data active means inhibition above about 30%, passing the limit was not always enough;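 further: 0% = vehicle neutral wells and 100% = reference inhibitor wells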
PLCb3 inh: PLC-beta3 (human) inhibition, primary screen | AID 720704 | Q01970 | Purified PLC-beta3, fluorogenic substrate, fluorescence | hit rate 0.18% among 370,000 | inhibition, % at 12.2 µM; in the data active means inhibition above about 11%;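 further: 0% = median of compound wells on plate and 100% = full blocker control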
VIM-2 inhibitor: blocks Pseudomonas aeruginosa VIM-2 metallo-beta-lactamase. purified VIM-2, nitrocefin hydrolysis, epi-absorbance fluorescence. inhibition, % at 5.6 µM. hit rate 0.89% among 290,000. AID 1527;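 active means inhibition above the mean of all tested compounds plus 3 SD, cutoff set per screening run, cut at about 7.5% in these data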;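 further: red hydrolysis product quenches plate fluorescence so inhibitors raise well fluorescence; 0% = enzyme with DMSO and 100% = DMSO without enzyme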
* marks the source's active call; other numbers are inactive results; i = inactive; / = no result given; ! = not confirmed by another sample.

SMILES	IMP-1 inhibitor	PLCg1 inh	PvdQ inh	PLCb3 inh	VIM-2 inhibitor
C=CCn1c(SCC(=O)Nc2ccccc2C)nnc1-c1ccncc1	-6.0	-2.2	-8.7	-1.2	-2.5
Cc1ccc(NC(=S)NNC(=O)CSc2nc3sc4c(c3c(=O)n2-c2ccccc2)CCCC4)cc1	/	3.6	/	1.6	/
CC(C)CC(=O)NC(=S)Nc1ccccc1C(=O)Nc1ccccc1	11.6*	-5.5	-5.3	-4.4	-4.6
Cc1ccc(C)c(NS(=O)(=O)c2cc(C(=O)NCCSC3CCCCC3)ccc2C)c1	-2.6	14.3*	-10.3	2.0	-4.1
Cc1ccc(C)c2nc3sc(C(=O)N4CCCc5ccccc54)c(N)c3cc12	-1.4	-76.5	0.1	-199.7	-3.4
CCN1CCN(CCCNC(=O)c2ccc3c(Cl)c4c(nc3c2)CCCC4)CC1	-0.6	0.0	-5.2	-0.5	11.3*
CC1=C(C)C(=O)N(c2ccc(C(=O)O)cc2)C1=O	-1.9	2.6	-21.1	0.4	-0.4
C=CC[C@H](CC(=O)N(CCO)Cc1ccccc1)C(=O)N[C@@H](C)COC(=O)[C@H](CC=C)CC(=O)OC(C)(C)C	/	-1.7	-8.0	-0.6	/
O=C(Cc1ccccc1)Nc1nc(=O)c2ccccc2s1	-0.1	2.4	-21.3	12.3*	11.0*
COc1ccc(CN(C(=O)Cc2c[nH]c3ccccc23)C(C(=O)NC2CCCCC2)c2ccc(C)o2)cc1 (centres undefined)	49.4*	2.1	3.6	-1.6	-2.2
COC(=O)C1=C(C)N(Cc2ccccc2C(F)(F)F)C(=NCc2ccc(OC)cc2)NC1c1ccc(C(F)(F)F)cc1 (centres undefined)	/	1.3	/	0.8	/
O=C(N/N=C/c1sc(=O)n(Cc2ccc(Br)cc2)c1Cl)c1ccco1	23.9*	-2.7	6.0	-13.5	1.6
NCCNC(=O)c1ncsc1-c1cccc(F)c1	/	1.6	2.8	1.8	/
Cc1ccc(C(=O)NCCN2C3=NC[C@H](Cc4ccc(O)cc4)N3C[C@H]2Cc2ccc(O)cc2)cc1Br	/	10.2*	-15.2	7.1	/
Cc1cccc(C)c1NC(=O)C1(C)CSCC(=O)N1CCOc1ccccc1 (centres undefined)	/	12.3*	/	11.1*	/
COc1ccccc1C(=O)Nc1c2c(nn1-c1ccc(Cl)cc1)CS(=O)(=O)C2	10.5*	-0.7	-15.1	-4.6	5.7
COc1ccc(Cl)cc1Nc1cc(C)nc2nc(C)nn12	-2.5	2.4	7.4	-0.8	10.0*
COc1ccc(S[C@]2(C(=O)N3CCOCC3)CC(=O)N(c3ccsc3)[C@@H]2c2ccc(OC)cc2)cc1	/	3.4	/	3.7	/
COc1ccc(C2=COc3ccccc3C(=O)N2)cc1	0.3	0.0	-11.1	-5.2	-1.0
O=C(NC(=S)Nc1ccc(Cc2ccncc2)cc1)c1ccccc1Cl	-2.4	5.3	-6.8	3.1	-2.0
Cc1ccc(O)c(N=Cc2cc(Cc3ccccc3)cc([N+](=O)[O-])c2O)c1	11.4*	6.7	-15.8	-4.6	-2.1
Cc1ccc(-c2c(C(=O)O)c(C(=O)O)c3n2CCC3)cc1	-1.6	-2.3	-10.8	-0.6	9.8*
CC1CCN(CCCNC(=O)c2ccc3c(Cl)c4c(nc3c2)CCCC4)CC1	-0.7	1.5	-9.1	-6.9	11.2*
COC(=O)C1CN(CCc2ccccc2)CCS(=O)(=O)N1Cc1ccc(C(F)(F)F)cc1 (centres undefined)	/	-2.4	/	-2.2	/
CN(c1ncnc(N)c1[N+](=O)[O-])C1CCS(=O)(=O)C1 (centres undefined)	-5.2	2.4	2.6	4.7	-2.4
SMILES	IMP-1 inhibitor	PLCg1 inh	PvdQ inh	PLCb3 inh	VIM-2 inhibitor
COc1ccc(S[C@]2(C(=O)N3CCN(C(C)=O)CC3)CC(=O)N[C@@H]2c2ccc(OC)cc2)cc1	/	-1.3	/	-0.3	/
COc1cccc2c1C(=O)c1c(O)c3c(c(O)c1C2=O)C[C@@](O)(C(C)=O)C[C@@H]3O[C@H]1C[C@H](N)[C@H](O)[C@H](C)O1	2.1	-91.2	-7.2	-110.7	18.8*
CCN(CC)CCCNC(=O)c1cc(Cl)c(NC(=O)C2=C(C)OCCS2)cc1OC	-2.0	0.1	-14.2	-7.6	10.8*
COC(=O)C(NC(=O)c1ccc(F)cc1)(Nc1ncc(S(=O)(=O)c2ccc([N+](=O)[O-])cc2)s1)C(F)(F)F (centres undefined)	-1.3	1.4	-0.8	-0.2	0.4
CCOC(=O)N1CCN(S(=O)(=O)c2ccc(OCC(=O)OC)c(Cl)c2)CC1	5.0*	4.8	5.4	0.1	-0.8
O=C(N[C@@H](Cc1cccnc1)C(=O)N1CCC[C@H]1C(=O)NCCc1ccccc1Cl)c1ccccc1	/	1.0	/	1.4	/
Cc1cccn2c(=O)c3cc(C(=O)N4CCCCC4)sc3nc12	-2.2	-121.6	-13.0	-180.3	12.1*
Cc1cc(Nc2ccc(Cl)cc2)n(-c2ccccc2)n1	-3.9	1.4	-11.6	2.6	0.2
Cc1c(OC(C(=O)O)c2ccccc2)ccc2c3c(c(=O)oc12)CCC3 (centres undefined)	-1.9	-17.3	-13.5	-25.7	7.7*
N=c1c(C(=O)NC2CCCCC2)cc2c(=O)n3ccccc3nc2n1Cc1ccc(F)cc1	0.4	-71.5	-10.2	-112.8	9.9*
CCOC(=O)[C@H]1[C@H]2COc3ccccc3[C@@H]2N2C(=O)c3cc(F)c(F)cc3NC(=O)[C@@]12C	/	4.1	-7.2	5.3	/
Cc1c(OCC(=O)NCCN2CCOCC2)ccc2c(-c3ccccc3)cc(=O)oc12	-2.4	-2.1	-2.1	-11.2	-0.6
CCN(CC)CCCNC(=S)N(Cc1cccnc1)Cc1cc2cc(C)cc(C)c2[nH]c1=O	1.4	-2.5	-4.2	-2.7	11.7*
COC1=C(Br)C(=O)c2nc(C)ccc2C1=O	/	15.2*	/	-0.6	/
Nc1nc(NCCCN2CCOCC2)nc(Nc2cccc(F)c2)c1[N+](=O)[O-]	-3.8	4.4	3.7	2.4	9.7*
O=C(O)/C(=C\c1ccc(F)cc1)c1ccc(-c2ccccc2)cc1	-0.4	1.4	-9.1	-10.3	-0.5
Cc1ccc(NC(=S)N2CCC(N(C)CC3CCCO3)CC2)cc1C (centres undefined)	-0.8	3.4	-8.6	-3.6	1.2
COCCNC(=O)C[C@H]1CC[C@H]2[C@@H](COc3ccc(NC(=O)Nc4cccc(F)c4)cc3C(=O)N2C)O1	/	6.4	/	3.2	/
COc1cc(OC)cc(C(C)c2ccc(-c3ccccc3)cc2)c1 (centres undefined)	/	-2.3	/	-1.6	/
Cc1ccccc1NC(=S)Nc1cccc2cnccc12	-4.0	-12.3	-11.7	-19.2	8.0*
COc1ccccc1NS(=O)(=O)c1cccc(C(=O)OCC(=O)NC2CC2)c1	/	4.4	-7.8	1.6	/
CC(c1ccccc1)C1CC(=O)N(c2cc(Cl)ccn2)C1=O (centres undefined)	14.7*	3.0	-15.0	-4.2	-0.2
Cc1c(OCC(=O)N2CCC(C(=O)O)CC2)ccc2c3c(c(=O)oc12)CCC3	-3.0	-2.3	-12.0	-0.5	9.9*
CCN(CC)C(=O)COc1ccc2c3c(c(=O)oc2c1C)CCCC3	-0.4	-19.2	-1.2	-30.6	8.0*
COC(=O)C1CN(Cc2ccccc2)CCS(=O)(=O)N1Cc1cn(Cc2ccccc2Br)nn1 (centres undefined)	/	1.6	/	3.0	/
COc1ccc2c3c([nH]c2c1)[C@]1(CCNC=O)Nc2ccccc2C1=NCC3	/	-8.6	/	-12.5	/
COC(=O)[C@]12C[C@H](CC(=O)NCc3cccc(C(F)(F)F)c3)C(=O)N(Cc3cccc4ccccc34)C1=C[C@H](C(C)(C)C)O[C@@H]2C	/	2.2	/	5.7	/
O=C(COc1ccc(S(=O)(=O)N2CCOCC2)cc1Cl)NCc1ccco1	5.4*	3.8	7.7	-0.1	-2.6
O=C1COc2ccccc2C(c2nnnn2-c2ccc3ccccc3c2)N1C1CC1 (centres undefined)	/	-1.8	/	0.6	/
